From ChEMBL document CHEMBL5032502, “Syntheses, Biological Evaluations, and Mechanistic Studies of Benzo[c][1,2,5]oxadiazole Derivatives as Potent PD-L1 Inhibitors with In Vivo Antitumor Activity” (J Med Chem, 2021) come the findings set out here.

Molecules are shown by their SMILES. The source made the active and inactive calls. Bounds are passed on as bounds.

Series [1] addresses Programmed cell death protein 1 (Homo sapiens) (UniProt Q15116). Briefly: Binding affinity to human PD-1 assessed as dissociation constant by surface plasmon resonance analysis. An outline of the steps:
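His-tagged human PD-L1 IgV or Fc-tagged human PD-1 IgV immobilized on a CM5 chip by amine coupling in 10 mM sodium acetate, pH 4.5. Compound serially diluted in PBS with 0.05% Tween 20 and 5% DMSO and flowed over the chip. KD fitted by instrument software, mean ± SEM of two to three independent experiments.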
On the technique in general: SPR reads the build-up and loss of mass on a sensor chip optically.

The subject of the next series is Jurkat. Briefly: Cytotoxicity against human Jurkat cells expressing PD-1/NFAT/Luc assessed as inhibition of cell viability at 0.1 to 10 uM incubated for 24 hrs by CCK8 assay. The conditions noted are these: dose 0.1-10 µM. It counts as functional, cell-based. An outline of the steps: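 PD-1⁺/NFAT-luc/Jurkat cells seeded at 20 000 per well, treated with compound in medium with 1% final DMSO for 24 h. CCK8 added for 4 h, then absorbance read.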
In general terms: Tetrazolium dyes change colour on reduction, which living cells bring about.

For another series, the system named is CHO-K1. Briefly: Cytotoxicity against CHO-K1 cells expressing PD-L1/aAPC assessed as inhibition of cell viability at 0.1 to 10 uM incubated for 24 hrs by MTT assay. The series is classed as functional, cell-based. The conditions noted are these: Cricetulus griseus, dose 0.1-10 µM. An outline of the steps: (§1)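 PD-L1⁺/aAPC/CHO-K1 cells (2000/well) or MC38 cells (5000/well) allowed to adhere for 12 h, then exposed to compound in medium with 1% final DMSO for 24 h. MTT added for 4 h, medium replaced with DMSO, absorbance read.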

The test system of another series is MC-38. Briefly: Cytotoxicity against mouse MC38 cells assessed as inhibition of cell viability at 0.1 to 10 uM incubated for 24 hrs by MTT assay. The series is classed as functional, cell-based. The note with it: dose 0.1-10 µM. Put shortly: as §1
Series [2] is described as follows: Half life in Sprague-Dawley rat at 2 mg/kg, iv measured upto 24 hrs by LC-MS analysis. The series is classed as ADME, organism-based. The conditions noted are these: in vivo. Put shortly: (§2)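 Male animals fasted 12 h before dosing. Plasma levels measured by LC-MS, with the prodrug quantified as the parent acid. Mean ± SEM, n = 3.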
The nature of series [3]: Tmax in Sprague-Dawley rat at 2 mg/kg, iv measured upto 24 hrs by LC-MS analysis. The series is classed as ADME, organism-based. The conditions noted are these: in vivo. An outline of the steps:
(§3)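 Male Sprague-Dawley rats or C57BL/6 mice fasted 12 h before dosing, given oral (po) or intravenous (iv) doses. Plasma levels measured by LC-MS. Parameters reported as mean ± SEM, n = 3.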

A short description of series [4]: Cmax in Sprague-Dawley rat at 2 mg/kg, iv measured upto 24 hrs by LC-MS analysis. The series is classed as ADME, organism-based. Set-up: route intravenous, dose 2 mg/kg, time <=24. The conditions noted are these: in vivo. An outline of the steps:
as §2

Series [5] is described as follows: AUC (0 to t) in Sprague-Dawley rat at 2 mg/kg, iv measured upto 24 hrs by LC-MS analysis. The series is classed as ADME, organism-based. On the set-up: route intravenous, dose 2 mg/kg, time <=24. The note with it: in vivo. Put shortly:
as §2

Series [6] is described as follows: Clearance in Sprague-Dawley rat at 2 mg/kg, iv measured upto 24 hrs by LC-MS analysis. The series is classed as ADME, organism-based. The conditions noted are these: in vivo. An outline of the steps: as §2
A short description of series [7]: Half life in Sprague-Dawley rat at 10 mg/kg, po measured upto 24 hrs by LC-MS analysis. It counts as ADME, organism-based. The conditions noted are these: in vivo. An outline of the steps: as §2
Series [8] can be described thus: Tmax in Sprague-Dawley rat at 10 mg/kg, po measured upto 24 hrs by LC-MS analysis. The series is classed as ADME, organism-based. The note with it: in vivo. An outline of the steps:
as §3

Series [9] in a line: Cmax in Sprague-Dawley rat at 10 mg/kg, po measured upto 24 hrs by LC-MS analysis. The note with it: in vivo. On the set-up: route oral, dose 10 mg/kg, time <=24. The series is classed as ADME, organism-based. Put shortly:
as §2

The nature of series [10]: AUC (0 to t) in Sprague-Dawley rat at 10 mg/kg, po measured upto 24 hrs by LC-MS analysis. The series is classed as ADME, organism-based. Set-up: route oral, dose 10 mg/kg, time <=24. The note with it: in vivo. Put shortly: as §2
Series [11] in a line: Oral bioavailability in Sprague-Dawley rat at 10 mg/kg measured upto 24 hrs by LC-MS analysis. It counts as ADME, organism-based. The note with it: in vivo. Put shortly: as §3
Series [12] has as its target Voltage-gated inwardly rectifying potassium channel KCNH2 (Homo sapiens, UniProt Q12809). Briefly: Inhibition of human ERG.
Series [13] has as its target Programmed cell death protein 1/Programmed cell death 1 ligand 1 (Homo sapiens) (UniProt Q15116+Q9NZQ7). The conditions noted are these: Jurkat, time 6.0 hrs.

Sequence of Voltage-gated inwardly rectifying potassium channel KCNH2 (Q12809 whole entry): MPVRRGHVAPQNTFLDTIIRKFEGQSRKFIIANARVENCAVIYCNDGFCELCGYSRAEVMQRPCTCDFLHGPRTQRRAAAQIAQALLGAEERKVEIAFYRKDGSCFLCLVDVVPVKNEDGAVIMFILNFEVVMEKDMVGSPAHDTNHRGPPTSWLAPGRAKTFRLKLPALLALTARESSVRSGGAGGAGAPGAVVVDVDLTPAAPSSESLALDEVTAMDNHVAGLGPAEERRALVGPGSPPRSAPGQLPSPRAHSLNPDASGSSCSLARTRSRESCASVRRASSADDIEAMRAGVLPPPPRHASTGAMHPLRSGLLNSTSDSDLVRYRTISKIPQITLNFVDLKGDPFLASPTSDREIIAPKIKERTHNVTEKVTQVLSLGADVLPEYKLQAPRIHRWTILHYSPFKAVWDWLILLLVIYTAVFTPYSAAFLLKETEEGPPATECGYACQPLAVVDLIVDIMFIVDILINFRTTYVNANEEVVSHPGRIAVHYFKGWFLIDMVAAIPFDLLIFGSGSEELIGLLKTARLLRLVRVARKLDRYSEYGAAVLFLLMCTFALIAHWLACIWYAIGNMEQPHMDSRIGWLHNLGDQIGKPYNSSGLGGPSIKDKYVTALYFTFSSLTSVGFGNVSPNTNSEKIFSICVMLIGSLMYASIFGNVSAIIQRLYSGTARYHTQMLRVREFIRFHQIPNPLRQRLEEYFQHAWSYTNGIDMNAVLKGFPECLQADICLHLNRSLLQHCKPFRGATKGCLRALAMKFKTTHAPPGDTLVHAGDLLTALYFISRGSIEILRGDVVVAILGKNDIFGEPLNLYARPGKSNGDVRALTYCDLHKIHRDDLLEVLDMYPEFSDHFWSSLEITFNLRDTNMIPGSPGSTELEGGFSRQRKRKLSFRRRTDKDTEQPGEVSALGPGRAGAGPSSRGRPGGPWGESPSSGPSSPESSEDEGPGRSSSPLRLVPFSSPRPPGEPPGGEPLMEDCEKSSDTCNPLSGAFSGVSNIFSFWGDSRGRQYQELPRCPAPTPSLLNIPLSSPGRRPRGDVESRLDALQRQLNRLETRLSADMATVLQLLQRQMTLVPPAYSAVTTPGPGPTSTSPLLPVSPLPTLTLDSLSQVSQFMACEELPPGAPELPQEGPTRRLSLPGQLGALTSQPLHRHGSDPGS
Sequence of Programmed cell death protein 1 (Homo sapiens) (Q15116 whole entry): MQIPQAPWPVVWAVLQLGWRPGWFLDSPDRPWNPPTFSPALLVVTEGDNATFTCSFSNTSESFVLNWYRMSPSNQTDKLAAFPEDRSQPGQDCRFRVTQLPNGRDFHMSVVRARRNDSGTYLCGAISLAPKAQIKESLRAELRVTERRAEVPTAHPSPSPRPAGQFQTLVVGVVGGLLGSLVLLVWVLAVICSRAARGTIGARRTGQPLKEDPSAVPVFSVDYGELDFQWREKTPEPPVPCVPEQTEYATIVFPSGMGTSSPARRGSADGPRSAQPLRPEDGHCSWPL

Usually half-life stands for the time needed for the level to fall by half in the phase considered. Higher therefore signals slow loss. What is called Tmax is the time from dosing to the highest level. What is called Cmax is the highest concentration seen after dosing. The term AUC(0-t) denotes exposure summed from dosing to a finite time, without extrapolation to infinity. High values mean high exposure, low ones low exposure. What is called clearance is the rate of elimination divided by the concentration. Low values mean a low capacity for elimination, high ones a high capacity for elimination. The term bioavailability denotes dose-corrected exposure relative to a reference, in per cent. One may read the IC50 as the midpoint of a concentration-inhibition curve. A lower IC50 goes with greater potency. In the case of `O=C(O)[C@@H](CO)NCc1cc(Cl)c(OCc2cccc(-c3ccccc3)c2Br)cc1OCc1ccc2nonc2c1`, the result (in series [1]; with Jurkat; in the series with CHO-K1; in the series with MC-38) was inactive. The values for the half-life in series [2] and in [7] were 4.04 h and 4.17 h, respectively. The Tmax in series [3] was found to be 4.8 min; in series [8] it was 2.33 h. Also, the figures for the peak concentration (Cmax) in series [4] and in [9] were 2090 ng/mL and 4.46 ng/mL, respectively. Moreover, the values for the AUC(0-t) at 24 h in series [5] and in series [10] were 860 ng·h/mL and 15.2 ng·h/mL, respectively. In addition, the clearance in series [6] is 39.6 mL/min/kg. This compound also gave a bioavailability in [11] of 0.35%. The same compound gave an IC50 in series [12] of over 30 µM. In [13], this compound displayed an RLU of 1.81.
